Values after ≈ are worked out from the molar mass of the structure shown. Active and inactive are the calls of the source. The rule behind the calls is not given here.
What follows are molecules tested on Streptococcus agalactiae (assay: Antimicrobial activity against Streptococcus agalactiae after 24 hrs by two-fold dilution method).
Assay type: functional
Procedure, shortened: (§1)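 Two-fold serial dilution assay reporting MIC in μg/mL, run alongside Staphylococcus aureus, Escherichia coli, Bacillus subtilis and Streptococcus agalactiae. Tobramycin served as positive control.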

Row | SMILES | MIC [µg/mL]
1 | NC[C@H]1O[C@H](O[C@H]2[C@H](O)[C@@H](O[C@H]3O[C@H](CO)[C@@H](O)[C@H](N)[C@H]3O)[C@H](N)C[C@@H]2N)[C@H](N)C[C@@H]1O [TOBRAMYCIN] | 32 (≈ 68.4 µM)
2 | CC(=O)O[C@@H]1C(=O)[C@@]2(C)[C@@H](CC[C@H]3C4=C(CCC=C(C)C)C(=O)O[C@H]4C[C@@]32C)[C@@]2(C)C=CC(=O)[C@@H](C)[C@H]12 | > 128
3 | CCC(=O)O[C@H]1C[C@@]2(C)[C@@H](CC[C@H]3[C@@]4(C)C=CC(=O)[C@@H](C)[C@@H]4[C@H](OC(C)=O)C(=O)[C@@]32C)/C1=C(\CCC=C(C)C)C(=O)O | 16 (≈ 27.5 µM)
4 | CCC(=O)O[C@@H]1C(=O)[C@@]2(C)[C@@H](CC[C@H]3C4=C(CCC=C(C)C)C(=O)O[C@H]4C[C@@]32C)[C@@]2(C)C=CC(=O)[C@@H](C)[C@H]12 | > 128
5 | CC(C)=CCCC1=C2[C@H](C[C@@]3(C)[C@H]2CC[C@H]2[C@@]4(C)C=CC(=O)[C@@H](C)[C@@H]4[C@H](O)C(=O)[C@@]23C)OC1=O | > 128
6 | CC(=O)O[C@H]1C[C@@]2(C)[C@@H](CC[C@H]3[C@@]4(C)C=CC(=O)[C@@H](C)[C@@H]4[C@H](OC(C)=O)C(=O)[C@@]32C)/C1=C(\CCC=C(C)C)C(=O)O [HELVOLIC ACID] | 8 (≈ 14.1 µM)
7 | CC(=O)O[C@H]1C[C@@]2(C)[C@@H](CC[C@H]3[C@@]4(C)C=CC(=O)[C@@H](C)[C@@H]4[C@H](OC(C)=O)C(=O)[C@@]32C)/C1=C1\CC[C@H](C(C)(C)O)OC1=O | > 128
8 | CC(=O)O[C@@H]1C(=O)[C@@]2(C)[C@@H](CC[C@H]3C4=C(CCC=C(C)C)C(=O)O[C@H]4C[C@@]32C)[C@@]2(C)CCC(=O)[C@@H](C)[C@H]12 | > 128
9 | CCC(=O)O[C@@H]1C(=O)[C@@]2(C)[C@@H](CC[C@H]3/C(=C(\CCC=C(C)C)C(=O)O)[C@@H](OC(C)=O)C[C@@]32C)[C@@]2(C)C=CC(=O)[C@@H](C)[C@H]12 | 2 (≈ 3.43 µM)
10 | CC(C)=CCCC1=C2[C@H](C[C@@]3(C)[C@H]2CC[C@H]2[C@@]4(C)CCC(=O)[C@@H](C)[C@@H]4[C@H](O)C(=O)[C@@]23C)OC1=O | > 128
11 | CC(=O)O[C@H]1C[C@@]2(C)[C@@H](CC[C@H]3[C@@]4(C)C=CC(=O)[C@@H](C)[C@@H]4[C@H](OC(C)=O)C(=O)[C@@]32C)/C1=C1\CC[C@@H](C(C)(C)O)OC1=O | 64 (≈ 109 µM)

What follows are molecules tested on Staphylococcus aureus (assay: Antimicrobial activity against Staphylococcus aureus after 24 hrs by two-fold dilution method).
Assay type: functional
Procedure, shortened: as §1

Row | SMILES | MIC [µg/mL]
12 | NC[C@H]1O[C@H](O[C@H]2[C@H](O)[C@@H](O[C@H]3O[C@H](CO)[C@@H](O)[C@H](N)[C@H]3O)[C@H](N)C[C@@H]2N)[C@H](N)C[C@@H]1O [TOBRAMYCIN] | 1 (≈ 2.14 µM)
13 | CC(=O)O[C@@H]1C(=O)[C@@]2(C)[C@@H](CC[C@H]3C4=C(CCC=C(C)C)C(=O)O[C@H]4C[C@@]32C)[C@@]2(C)C=CC(=O)[C@@H](C)[C@H]12 | > 128
14 | CCC(=O)O[C@H]1C[C@@]2(C)[C@@H](CC[C@H]3[C@@]4(C)C=CC(=O)[C@@H](C)[C@@H]4[C@H](OC(C)=O)C(=O)[C@@]32C)/C1=C(\CCC=C(C)C)C(=O)O | 16 (≈ 27.5 µM)
15 | CCC(=O)O[C@@H]1C(=O)[C@@]2(C)[C@@H](CC[C@H]3C4=C(CCC=C(C)C)C(=O)O[C@H]4C[C@@]32C)[C@@]2(C)C=CC(=O)[C@@H](C)[C@H]12 | > 128
16 | CC(C)=CCCC1=C2[C@H](C[C@@]3(C)[C@H]2CC[C@H]2[C@@]4(C)C=CC(=O)[C@@H](C)[C@@H]4[C@H](O)C(=O)[C@@]23C)OC1=O | > 128
17 | CC(=O)O[C@H]1C[C@@]2(C)[C@@H](CC[C@H]3[C@@]4(C)C=CC(=O)[C@@H](C)[C@@H]4[C@H](OC(C)=O)C(=O)[C@@]32C)/C1=C(\CCC=C(C)C)C(=O)O [HELVOLIC ACID] | 16 (≈ 28.1 µM)
18 | CC(=O)O[C@H]1C[C@@]2(C)[C@@H](CC[C@H]3[C@@]4(C)C=CC(=O)[C@@H](C)[C@@H]4[C@H](OC(C)=O)C(=O)[C@@]32C)/C1=C1\CC[C@H](C(C)(C)O)OC1=O | > 128
19 | CC(=O)O[C@@H]1C(=O)[C@@]2(C)[C@@H](CC[C@H]3C4=C(CCC=C(C)C)C(=O)O[C@H]4C[C@@]32C)[C@@]2(C)CCC(=O)[C@@H](C)[C@H]12 | > 128
20 | CCC(=O)O[C@@H]1C(=O)[C@@]2(C)[C@@H](CC[C@H]3/C(=C(\CCC=C(C)C)C(=O)O)[C@@H](OC(C)=O)C[C@@]32C)[C@@]2(C)C=CC(=O)[C@@H](C)[C@H]12 | 8 (≈ 13.7 µM)
21 | CC(C)=CCCC1=C2[C@H](C[C@@]3(C)[C@H]2CC[C@H]2[C@@]4(C)CCC(=O)[C@@H](C)[C@@H]4[C@H](O)C(=O)[C@@]23C)OC1=O | > 128
22 | CC(=O)O[C@H]1C[C@@]2(C)[C@@H](CC[C@H]3[C@@]4(C)C=CC(=O)[C@@H](C)[C@@H]4[C@H](OC(C)=O)C(=O)[C@@]32C)/C1=C1\CC[C@@H](C(C)(C)O)OC1=O | > 128

What follows are molecules tested on Escherichia coli (assay: Antimicrobial activity against Escherichia coli at 128 ug/ml after 24 hrs by two-fold dilution method).
Assay type: functional, organism-based

Row | SMILES | Activity
23 | CC(=O)O[C@@H]1C(=O)[C@@]2(C)[C@@H](CC[C@H]3C4=C(CCC=C(C)C)C(=O)O[C@H]4C[C@@]32C)[C@@]2(C)C=CC(=O)[C@@H](C)[C@H]12 | inactive
24 | CCC(=O)O[C@H]1C[C@@]2(C)[C@@H](CC[C@H]3[C@@]4(C)C=CC(=O)[C@@H](C)[C@@H]4[C@H](OC(C)=O)C(=O)[C@@]32C)/C1=C(\CCC=C(C)C)C(=O)O | inactive
25 | CCC(=O)O[C@@H]1C(=O)[C@@]2(C)[C@@H](CC[C@H]3C4=C(CCC=C(C)C)C(=O)O[C@H]4C[C@@]32C)[C@@]2(C)C=CC(=O)[C@@H](C)[C@H]12 | inactive
26 | CC(C)=CCCC1=C2[C@H](C[C@@]3(C)[C@H]2CC[C@H]2[C@@]4(C)C=CC(=O)[C@@H](C)[C@@H]4[C@H](O)C(=O)[C@@]23C)OC1=O | inactive
27 | CC(=O)O[C@H]1C[C@@]2(C)[C@@H](CC[C@H]3[C@@]4(C)C=CC(=O)[C@@H](C)[C@@H]4[C@H](OC(C)=O)C(=O)[C@@]32C)/C1=C(\CCC=C(C)C)C(=O)O [HELVOLIC ACID] | inactive
28 | CC(=O)O[C@H]1C[C@@]2(C)[C@@H](CC[C@H]3[C@@]4(C)C=CC(=O)[C@@H](C)[C@@H]4[C@H](OC(C)=O)C(=O)[C@@]32C)/C1=C1\CC[C@H](C(C)(C)O)OC1=O | inactive
29 | CC(=O)O[C@@H]1C(=O)[C@@]2(C)[C@@H](CC[C@H]3C4=C(CCC=C(C)C)C(=O)O[C@H]4C[C@@]32C)[C@@]2(C)CCC(=O)[C@@H](C)[C@H]12 | inactive
30 | CCC(=O)O[C@@H]1C(=O)[C@@]2(C)[C@@H](CC[C@H]3/C(=C(\CCC=C(C)C)C(=O)O)[C@@H](OC(C)=O)C[C@@]32C)[C@@]2(C)C=CC(=O)[C@@H](C)[C@H]12 | inactive
31 | CC(C)=CCCC1=C2[C@H](C[C@@]3(C)[C@H]2CC[C@H]2[C@@]4(C)CCC(=O)[C@@H](C)[C@@H]4[C@H](O)C(=O)[C@@]23C)OC1=O | inactive
32 | CC(=O)O[C@H]1C[C@@]2(C)[C@@H](CC[C@H]3[C@@]4(C)C=CC(=O)[C@@H](C)[C@@H]4[C@H](OC(C)=O)C(=O)[C@@]32C)/C1=C1\CC[C@@H](C(C)(C)O)OC1=O | inactive

Each molecule was assayed on Bacillus subtilis (assay: Antimicrobial activity against Bacillus subtilis at 128 ug/ml after 24 hrs by two-fold dilution method).
Assay type: functional, organism-based

Row | SMILES | Activity
33 | CC(=O)O[C@@H]1C(=O)[C@@]2(C)[C@@H](CC[C@H]3C4=C(CCC=C(C)C)C(=O)O[C@H]4C[C@@]32C)[C@@]2(C)C=CC(=O)[C@@H](C)[C@H]12 | inactive
34 | CCC(=O)O[C@H]1C[C@@]2(C)[C@@H](CC[C@H]3[C@@]4(C)C=CC(=O)[C@@H](C)[C@@H]4[C@H](OC(C)=O)C(=O)[C@@]32C)/C1=C(\CCC=C(C)C)C(=O)O | inactive
35 | CCC(=O)O[C@@H]1C(=O)[C@@]2(C)[C@@H](CC[C@H]3C4=C(CCC=C(C)C)C(=O)O[C@H]4C[C@@]32C)[C@@]2(C)C=CC(=O)[C@@H](C)[C@H]12 | inactive
36 | CC(C)=CCCC1=C2[C@H](C[C@@]3(C)[C@H]2CC[C@H]2[C@@]4(C)C=CC(=O)[C@@H](C)[C@@H]4[C@H](O)C(=O)[C@@]23C)OC1=O | inactive
37 | CC(=O)O[C@H]1C[C@@]2(C)[C@@H](CC[C@H]3[C@@]4(C)C=CC(=O)[C@@H](C)[C@@H]4[C@H](OC(C)=O)C(=O)[C@@]32C)/C1=C(\CCC=C(C)C)C(=O)O [HELVOLIC ACID] | inactive
38 | CC(=O)O[C@H]1C[C@@]2(C)[C@@H](CC[C@H]3[C@@]4(C)C=CC(=O)[C@@H](C)[C@@H]4[C@H](OC(C)=O)C(=O)[C@@]32C)/C1=C1\CC[C@H](C(C)(C)O)OC1=O | inactive
39 | CC(=O)O[C@@H]1C(=O)[C@@]2(C)[C@@H](CC[C@H]3C4=C(CCC=C(C)C)C(=O)O[C@H]4C[C@@]32C)[C@@]2(C)CCC(=O)[C@@H](C)[C@H]12 | inactive
40 | CCC(=O)O[C@@H]1C(=O)[C@@]2(C)[C@@H](CC[C@H]3/C(=C(\CCC=C(C)C)C(=O)O)[C@@H](OC(C)=O)C[C@@]32C)[C@@]2(C)C=CC(=O)[C@@H](C)[C@H]12 | inactive
41 | CC(C)=CCCC1=C2[C@H](C[C@@]3(C)[C@H]2CC[C@H]2[C@@]4(C)CCC(=O)[C@@H](C)[C@@H]4[C@H](O)C(=O)[C@@]23C)OC1=O | inactive
42 | CC(=O)O[C@H]1C[C@@]2(C)[C@@H](CC[C@H]3[C@@]4(C)C=CC(=O)[C@@H](C)[C@@H]4[C@H](OC(C)=O)C(=O)[C@@]32C)/C1=C1\CC[C@@H](C(C)(C)O)OC1=O | inactive

— ChEMBL document CHEMBL4196135, “Helvolic Acid Derivatives with Antibacterial Activities against Streptococcus agalactiae from the Marine-Derived Fungus Aspergillus fumigatus HNMF0047” (2018)
